Here are results for four compounds from publication PMC4475452 (Chemistry & biology, 2015).

Common to all, as to assay type: cell-based
Test [1] has as its system c-MYC. Nature of the test: c-MYC protein level by immunoblot in BL cell lines. Conditions: for c-MYC level upon withdrawal of compound from culture media: 1.0 µM for 24 hours, then removal, Namalwa and Ramos cells; for Time for c-MYC to recover to control level after compound removal: Namalwa cells, 24 hrs treatment (1.0 µM), three washes; for c-MYC level suppression: overnight treatment with increasing doses, BL cells, immunoblot. In general terms: In western blotting, separated proteins are transferred to a membrane and probed.

In test [2] the test system is SLC19A1. Description: SLC19A1 expression by RT-qPCR in Namalwa cells. As to conditions: for Time for SLC19A1 to recover to control treatment level post compound removal: 24 hours treatment (1.0 µM), qPCR. Background: In qPCR the cycle at which signal appears reflects the starting amount.
Test [3] relates to BL cell lines. Description: Caspase-Glo 3/7 apoptosis induction assay in BL cell lines. Conditions: 24 hour treatment, four BL cell lines; ARV-825 0.1 µM, JQ1 1.0 µM, OTX015 1.0 µM. The gist of the method: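 Four Burkitt lymphoma lines (Namalwa, Ramos, CA-46, DAUDI; from ATCC, maintained as instructed) were exposed for 24 hours to test compounds at 0.1 or 1.0 µM. Puromycin served as the apoptosis-induction positive control. Caspase 3/7 activity was read by luminescent Caspase-Glo 3/7 assay following the manufacturer's protocol.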

For test [4], the system named is BL cell lines. Nature of the test: Proliferation by CellTiter-Glo assay in BL cell lines. As to conditions: 72 hours; for Effect on proliferation: BL cell lines, CTG assay. The gist of the method: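 Burkitt lymphoma cells were seeded at 50000 per 100 µl in 96-well plates and given increasing concentrations of test compound. After 72 hours, CellTiter-Glo reagent was added and luminescence was read. Relative growth was calculated against DMSO-treated control cells.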
Background: Cellular ATP, detected with luciferase, serves as a proxy for viable cell number.

Test [5] concerns Ramos cells. Description: PARP cleavage by immunoblot. As to conditions: 48 hours, 0.1 µM.
Test [6] deals with BRD2. Description: BRD2 protein degradation by immunoblot. As to conditions: Supp Figure 3.
In test [7] the test system is BRD3. Description: BRD3 protein degradation by immunoblot. As to conditions: Supp Figure 3.
The target in test [8] is BRD4 (Homo sapiens, UniProt O60885). Nature of the test: BRD4 protein level by immunoblot in BL cell lines.

For `Cc1sc2c(c1C)C(c1ccc(Cl)cc1)=N[C@@H](CC(=O)Nc1ccc(O)cc1)c1nnc(C)n1-2` [OTX015], in test [1], the “c-MYC level upon withdrawal of compound from culture media” value is on record as “rapidly restored to normal”, the “Time for c-MYC to recover to control level after compound removal” value was 4 h and the c-MYC level suppression result was “unable to suppress c-MYC levels fully”. Moreover, the “Time for SLC19A1 to recover to control treatment level post compound removal” value in test [2] amounted to 6 h. Moreover, the “Caspases 3/7 activity” value in test [3] was “not with high dose of JQ1 and OTX015”.
As for `Cc1sc2c(c1C)C(c1ccc(Cl)cc1)=N[C@@H](CC(=O)Nc1ccc(OCCOCCOCCOCCNc3cccc4c3C(=O)N(C3CCC(=O)NC3=O)C4=O)cc1)c1nnc(C)n1-2` (some centres unmarked) [ARV-825], the c-MYC level suppression entry in test [1] is listed as “more pronounced downregulation of c-MYC”. In addition, in test [2] (compared with JQ1 and OTX015), the SLC19A1 suppression entry was “suppressed more substantially”. Further, in test [4] (ARV-825 0.01 or 0.1 µM with pomalidomide 1.0 or 10.0 µM), the “Proliferation suppression in presence of excessive pomalidomide” value is “rescued the proliferation suppression effect”. In addition, the Effect on proliferation entry in test [4] is “more pronounced suppression of proliferation than both JQ1 and OTX015”. Further, the “Caspases 3/7 activity” value in test [3] is recorded as “increased caspases 3/7 activity”. In test [5], the “Apoptosis (PARP cleavage)” value is “significant apoptosis”. Besides, the BRD2 degradation result in test [6] is given as “can be degraded”. Further, the BRD3 degradation result in test [7] was “can be degraded”.
Take `Cc1sc2c(c1C)C(c1ccc(Cl)cc1)=N[C@@H](CC(=O)OC(C)(C)C)c1nnc(C)n1-2` [JQ1]: in test [1], the “c-MYC level upon withdrawal of compound from culture media” value was “rapidly restored to normal”, the “Time for c-MYC to recover to control level after compound removal” value was 4 h and the c-MYC level suppression entry is given as “unable to suppress c-MYC levels fully”. The “Time for SLC19A1 to recover to control treatment level post compound removal” value in test [2] came out at 6 h. Besides, the “Caspases 3/7 activity” value in test [3] was “not with high dose of JQ1 and OTX015”.
For the compound `Nc1cccc2c1C(=O)N(C1CCC(=O)NC1=O)C2=O` (centres unmarked) [pomalidomide], the “Effect on BRD4 protein level” value in test [8] is “no impact on BRD4 protein levels”. In addition, the Effect on proliferation entry in test [4] is listed as “didn’t show any significant effects”.
